These results are taken from ChEMBL document CHEMBL1134514, “Synthesis of novel gamma-aminobutyric acid (GABA) uptake inhibitors. 5.(1) Preparation and structure-activity studies of tricyclic analogues of known GABA uptake inhibitors” (J Med Chem, 2001).

Assay [1] addresses GABA transporter (Rattus norvegicus, UniProt P31647+P23978+P31646+P48056). The experiment in a line: In vitro inhibition of [3H]GABA uptake in rat synaptosomes was determined. It counts as functional, subcellular, Brain. In short, it runs like this: (§1)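 Rat forebrain homogenized in ice-cold 0.32 M sucrose, spun 10 min at 600 g, 4 °C; pellet resuspended in pH 7.4 phosphate/NaCl/glucose buffer. Synaptosomes (0.1 mg protein) preincubated with test substance 8 min at 30 °C, then [3H]-GABA (0.9 nM final) plus unlabeled GABA (0.9 nM final) for 8 min. Filtration on glass fiber, ice-cold saline washes, scintillation counting. IC50 as mean of two determinations.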

For assay [2], the species on record is Rattus norvegicus. The experiment in a line: In vitro inhibition of [3H]GABA uptake determined. The class given is functional. In short, it runs like this:
as §1

Assay [3] concerns the target T1, GABA transporter (Mus musculus) (UniProt P31650+P31651+P31649+P31648). The experiment in a line: In vivo anticonvulsant effect measured as inhibition of DMCM -induced seizures in mice after ip administration. It counts as functional, organism-based. In short, it runs like this:
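Female NMRI mice given test drug ip 30 min before DMCM 15 mg/kg ip. Observed for 30 min for clonic seizures and death, N = 5-10 per dose. ED50 in mg/kg.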

Assay [4] addresses T1, GABA transporter (Mus musculus). The experiment in a line: In vivo anticonvulsant effect measured as rotarod in mice after ip administration. The class given is functional, organism-based. In short, it runs like this: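 Mice pretrained 2 min on rotarod (6 rpm, 3 cm rod), then dosed ip. On testing, a mouse that fell was placed back on the rod. Testing ended at 10 failures or after 2 min. ED50 in mg/kg.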
(In general: Falling from the rotarod earlier than controls is read as motor impairment.)

For assay [5] the target is unchanged. The experiment in a line: Ratio for ED50 values for inhibition of rotarod to inhibition of DMCM-induced convulsions in mice. The class given is functional. In short, it runs like this:
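Protective index is the rotarod ED50 divided by the ED50 for inhibiting DMCM (15 mg/kg ip) clonic seizures. Both were measured in mice after ip dosing.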

The species entered for assay [6] is Rattus norvegicus. The experiment in a line: In vitro inhibition of [3H]GABA uptake in rat synaptosomes was determined; No activity. It counts as functional, Brain.

Some results are limits rather than exact numbers.

As usually defined, the IC50 is the midpoint of a concentration-inhibition curve. A lower IC50 goes with inhibition by little substance. As a reminder, the ED50 is the midpoint of the dose-response relation. A higher ED50 goes with weaker potency.

With `O=C(O)C1CCCN(CCOC2c3ccccc3C=Cc3ccccc32)C1` (stereo not drawn), the IC50 in assay [1] amounted to 2500 nM.

Take `O=C(O)[C@@H]1CCCN(CCOCCN2c3ccc(Br)cc3CCc3cc(Br)ccc32)C1`: it took 1030 nM to reach half-maximal inhibition in assay [2] (IC50).

For the molecule `Cl.O=C(O)CC1CCN(CCOCCN2c3ccccc3CCc3ccccc32)C1` (stereo not drawn), the ED50 in assay [3] was found to be 31 mg/kg; in assay [4] it was 100 mg/kg. Besides, the IC50 in assay [1] is reported as 51 nM. In addition, the Protective index in assay [5] was 3.2.

As to `Cl.O=C(O)[C@@H]1CCCN(CCCOCC=C2c3ccccc3CCc3ccccc32)C1`, the ED50 is 60 mg/kg in assay [3] and greater than 150 mg/kg in assay [4]. Further, the IC50 in assay [1] was determined as 460 nM. The Protective index in assay [5] was greater than 2.5.

In assay [1], `Cl.O=C(O)[C@@H]1CCCN(CCOCCN(c2ccccc2)c2ccccc2)C1` gave an IC50 of 90 nM. Further, the Protective index in assay [5] was 1.6.

In the case of `Cl.O=C(O)[C@@H]1CCCN(CCOCCC(c2ccccc2)c2ccccc2)C1`, in assay [1], the IC50 is on record as 55 nM. The Protective index in assay [5] was found to be 5.3.

As for `Cl.O=C(O)[C@@H]1CCCN(CCOCCN2c3ccccc3Sc3ccccc32)C1`, the figures for the ED50 in assay [3] and in assay [4] were 30 mg/kg and 54 mg/kg, respectively. For the same molecule, in assay [1], the IC50 turned out to be 308 nM. Further, the Protective index in assay [5] was 1.8.

With `Cl.O=C(O)[C@@H]1CCCN(CCOCCN2c3ccccc3Sc3ccc(C(F)(F)F)cc32)C1`, the ED50 is 38 mg/kg in assay [3] and greater than 60 mg/kg in assay [4]. Moreover, in assay [1], the IC50 was determined as 105 nM. The Protective index in assay [5] was greater than 1.6.

In the case of `Cl.O=C(O)[C@@H]1CCCN(CCOCCN2c3ccccc3CCCc3ccccc32)C1`, the ED50 in assay [3] came out at 60 mg/kg. In assay [1], this molecule yielded an IC50 of 851 nM. In assay [5], the Protective index was greater than 1.5.

Consider `Cl.O=C(O)[C@@H]1CCCN(CCOCCN2c3ccccc3CCc3ccccc32)C1`, for which the ED50 amounted to 15 mg/kg in assay [3] and 85 mg/kg in assay [4]. In assay [1], this molecule had an IC50 of 184 nM. In addition, in assay [5], the Protective index was 5.7.

In the case of `Cl.O=C(O)[C@H]1CCCN(CCOC/C=C2\c3ccccc3CCc3ccc(Cl)cc32)C1`, the ED50 is 50 mg/kg in assay [3] and greater than 60 mg/kg in assay [4]. In assay [1], this molecule had an IC50 of 2495 nM. In addition, in assay [5], the Protective index is greater than 1.2.

In assay [1], `O=C(O)[C@@H]1CCCN(CCC=C2c3ccccc3-c3ccccc32)C1` displayed an IC50 of 2018 nM.

Consider `Cl.O=C(O)[C@H]1CCCN(CCOCCC2c3ccccc3CCc3ccccc32)C1`, for which the ED50 in assay [3] was 23 mg/kg; in assay [4], greater than 60 mg/kg. The molecule also came in with a concentration for half-maximal inhibition (IC50) in assay [1] of 561 nM. In assay [5], the Protective index is greater than 2.6.

Consider `Cl.O=C(O)[C@@H]1CCCN(CCOCCN2c3ccc(F)cc3CCc3cc(F)ccc32)C1`, for which the IC50 in assay [1] is 248 nM.

In assay [1], `Cl.O=C(O)[C@@H]1CCCN(CCON=C(c2ccccc2)c2ccccc2)C1` displayed an IC50 of 82 nM.

For the molecule `Cl.O=C(O)C1=CCCN(CCOCCN2c3ccccc3CCc3ccccc32)C1`, the ED50 in assay [3] stood at 7.3 mg/kg; in assay [4] it was 21 mg/kg. In assay [1], this molecule displayed an IC50 of 644 nM. For the same molecule, the Protective index in assay [5] is 2.9.

For the molecule `O=C(O)C1CCCN(CCOC2c3ccccc3-c3ccccc32)C1` (stereo not drawn), in assay [6], the IC50 entry was “Not Active”.

For the molecule `Cl.O=C(O)[C@@H]1CCCN(CCOCCN2c3ccccc3CCc3ccc(F)cc32)C1`, the 50% inhibitory concentration (IC50) in assay [1] is listed as 265 nM.

As to `O=C(O)[C@@H]1CCCN(CCOC=C2c3ccccc3CCc3ccccc32)C1`, in assay [2], the IC50 turned out to be 2180 nM.

With `Cl.O=C(O)[C@@H]1CCCN(CCOCCN2c3cc(Cl)ccc3CCc3ccc(Cl)cc32)C1`, the figures for the ED50 in assay [3] and in assay [4] were 45 mg/kg and greater than 100 mg/kg, respectively. Moreover, the IC50 in assay [1] amounted to 68 nM. The Protective index in assay [5] was greater than 2.2.

Regarding `Cl.O=C(O)[C@H]1CCCN(CCOCC=C2c3ccccc3CCc3ccccc32)C1`, the ED50 is 30 mg/kg in assay [3] and greater than 100 mg/kg in assay [4]. For the same molecule, the IC50 in assay [1] is listed as 770 nM. In addition, the Protective index in assay [5] is greater than 3.3.

Take `O=C(O)C1CCCN(CCC=C2c3ccccc3CCc3ccccc32)C1` (stereo not drawn): the ED50 in assay [3] and in assay [4] was greater than 60 mg/kg in each case. Besides, in assay [1], the IC50 was found to be 13600 nM.

In assay [1], `Cl.O=C(O)[C@@H]1CCCN(CCOCCn2c3ccccc3c3ccccc32)C1` returned an IC50 greater than 40000 nM.

`Cl.O=C(O)C1CCCN(CCOC(c2ccccc2)c2ccccc2)C1` (stereo not drawn) showed an IC50 in assay [1] of 1370 nM.

`Cl.O=C(O)[C@@H]1CCCN(CCOCCCN2c3ccccc3CCc3ccccc32)C1`: the ED50 in assay [3] was 50 mg/kg; in assay [4] it was greater than 60 mg/kg. In assay [1], this molecule came in with an IC50 of 696 nM. Further, the Protective index in assay [5] is greater than 1.2.

As to `Cl.O=C(O)[C@@H]1CCCN(CCON=C2c3ccccc3CCc3ccccc32)C1`, the ED50 in assay [3] is 30 mg/kg; in assay [4] it was greater than 100 mg/kg. This molecule also came in with an IC50 in assay [1] of 1161 nM. Further, the Protective index in assay [5] is greater than 3.3.

In assay [1], `Cl.O=C(O)[C@@H]1CCCN(CCOCCN2c3ccccc3Oc3ccccc32)C1` showed an IC50 of 14600 nM.

In assay [2], `O=C(O)[C@@H]1CCCN(CCOC=C(c2ccccc2)c2ccccc2)C1` gave an IC50 of 87 nM.

In assay [1], `Cl.O=C(O)C1=CCCN(CCOCCC2c3ccccc3CCc3ccccc32)C1` gave a 50% inhibitory concentration (IC50) of 1202 nM.

Consider `Cl.O=C(O)[C@@H]1CCCN(CCOCCN2c3ccccc3CCc3ccc(Cl)cc32)C1`, for which the median effective dose (ED50) in assay [3] was 15 mg/kg; in assay [4], greater than 30 mg/kg. In assay [1], this molecule returned an IC50 of 74 nM. In addition, the Protective index in assay [5] was greater than 2.

In the case of `Cl.O=C(O)[C@@H]1CCCN(CCON=C2c3cc(Cl)ccc3CCc3ccc(Cl)cc32)C1`, the 50% effective dose (ED50) is 35 mg/kg in assay [3] and 40 mg/kg in assay [4]. In assay [1], the IC50 is recorded as 5509 nM. Moreover, the Protective index in assay [5] was determined as 1.1.

For the molecule `Cl.O=C(O)[C@@H]1CCCN(CCOCCN2c3ccccc3C=Cc3ccccc32)C1`, the ED50 in assay [3] is 30 mg/kg; in assay [4], greater than 30 mg/kg. The IC50 in assay [1] is 647 nM. Besides, the Protective index in assay [5] was greater than 1.
